Assay results reported in ChEMBL document CHEMBL1828577, “Design and synthesis of some new thiophene, thienopyrimidine and thienothiadiazine derivatives of antipyrine as potential antimicrobial agents” (2011).
≈ marks a conversion by molar mass, not a printed value. Calls of active or inactive are those of the source. No cut-off for these calls is given here.

How the values were obtained:
Format in all cases: functional
[1] = test system: Syncephalastrum racemosum; assay: Antifungal activity against Syncephalastrum racemosum RCMB 052003 at 30 mg/ml after 3 to 4 days by agar well diffusion method; details: read-out: DIZ
[2] = test system: Escherichia coli; assay: Antibacterial activity against Escherichia coli RCMB 000103 at 10 mg/ml after 24 hrs by agar well diffusion method; details: for zone of inhibition at 10000 µg/mL: RCMB 000103, 24 h, read-out: DIZ
How it was run: (§1)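 Agar well diffusion on nutrient agar (tryptone 1%, yeast extract 0.5%, NaCl 0.5%, agar 1%, pH 7.0). Plates spread with centrifuged pellets from a 24 h culture (about 10^4-10^6 CFU/ml). 100 µl of sample at 10 mg/mL in DMSO per 6 mm well, DMSO control. Incubated at 37 °C for 24 h. Inhibition zone diameter (mm) caliper-read three times; test run three times; mean ± SD.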

[3] = test system: Candida albicans; assay: Antifungal activity against Candida albicans RCMB 052002 at 10 mg/ml after 3 to 4 days by agar well diffusion method; details: for zone of inhibition at 10000 µg/mL: read-out: DIZ
How it was run: (§2)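 Agar well diffusion on Sabouraud dextrose agar (glucose–peptone–agar 40:10:15). Culture grown in Sabouraud broth for 3-4 days to 10^5 CFU mL⁻¹; 0.1 mL spread per plate. Wells sealed at the bottom with 0.8% soft agar, then loaded with 100 µl sample at 10 mg mL⁻¹ in DMSO; DMSO control. Incubated at 30 °C for 3–4 days. Zone caliper-read three times; triplicate tests; mean ± SD.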

[4] = test system: Staphylococcus aureus; assay: Antibacterial activity against Staphylococcus aureus RCMB 000106 at 10 mg/ml after 24 hrs by agar well diffusion method; details: for zone of inhibition at 10000 µg/mL: RCMB 000106, 24 h, read-out: DIZ; how it was run: as §1
[5] = test system: Bacillus subtilis; assay: Antibacterial activity against Bacillus subtilis RCMB 000107 at 10 mg/ml after 24 hrs by agar well diffusion method; details: for zone of inhibition at 10000 µg/mL: RCMB 000107, 24 h, read-out: DIZ; how it was run: as §1
[6] = test system: Syncephalastrum racemosum; assay: Antifungal activity against Syncephalastrum racemosum RCMB 052003 at 10 mg/ml after 3 to 4 days by agar well diffusion method; details: for zone of inhibition at 10000 µg/mL: read-out: DIZ; how it was run: as §2
[7] = test system: Aspergillus fumigatus; assay: Antifungal activity against Aspergillus fumigatus RCMB 002003 at 10 mg/ml after 3 to 4 days by agar well diffusion method; details: for zone of inhibition at 10000 µg/mL: read-out: DIZ; how it was run: as §2
[8] = test system: Pseudomonas aeruginosa; assay: Antibacterial activity against Pseudomonas aeruginosa RCMB 000102 at 10 mg/ml after 24 hrs by agar well diffusion method; how it was run: as §1
[9] = test system: Geotrichum candidum; assay: Antifungal activity against Geotrichum candidum RCMB 052006 at 10 mg/ml after 3 to 4 days by agar well diffusion method; details: for zone of inhibition at 10000 µg/mL: read-out: DIZ; how it was run: as §2
[10] = test system: Bacillus subtilis; assay: Antibacterial activity against Bacillus subtilis RCMB 000107 at 30 mg/ml after 24 hrs by agar well diffusion method; details: RCMB 000107, 24 h, read-out: DIZ
[11] = test system: Staphylococcus aureus; assay: Antibacterial activity against Staphylococcus aureus RCMB 000106 at 30 mg/ml after 24 hrs by agar well diffusion method; details: RCMB 000106, 24 h, read-out: DIZ
[12] = test system: Syncephalastrum racemosum; assay: Antifungal activity against Syncephalastrum racemosum RCMB 052003 after 3 to 4 days by two fold serial dilution method
How it was run: (§3)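 MIC by agar plate method. Two-fold serial dilutions in Sabouraud dextrose broth, autoclaved at 121 °C for 25 min; DMSO control. Loop of culture diluted to 10⁵–10⁶ CFU mL⁻¹. Incubated at 30 °C for 3–4 days, then colonies counted. MIC taken as the lowest concentration fully inhibiting growth relative to control, ignoring a single colony or faint haze.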

[13] = test system: Pseudomonas aeruginosa; assay: Antibacterial activity against Pseudomonas aeruginosa RCMB 000102 after 24 hrs by two fold serial dilution method; details: RCMB 000102, 24 h
How it was run: (§4)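 MIC by agar plate method. Two-fold serial dilutions in nutrient broth (beef extract 5 g, peptone 10 g per litre, pH 7.0), autoclaved at 121 °C for 25 min; DMSO control. Loop inoculum diluted to 10⁵–10⁶ CFU mL⁻¹. Incubated at 37 °C for 24 h, then colonies counted. MIC taken as the lowest concentration giving complete inhibition, ignoring a single colony or faint haze.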

[14] = test system: Bacillus subtilis; assay: Antibacterial activity against Bacillus subtilis RCMB 000107 after 24 hrs by two fold serial dilution method; details: RCMB 000107, 24 h; how it was run: as §4
[15] = test system: Staphylococcus aureus; assay: Antibacterial activity against Staphylococcus aureus RCMB 000106 after 24 hrs by two fold serial dilution method; details: RCMB 000106, 24 h; how it was run: as §4
[16] = test system: Escherichia coli; assay: Antibacterial activity against Escherichia coli RCMB 000103 after 24 hrs by two fold serial dilution method; details: RCMB 000103, 24 h; how it was run: as §4
[17] = test system: Geotrichum candidum; assay: Antifungal activity against Geotrichum candidum RCMB 052006 after 3 to 4 days by two fold serial dilution method; how it was run: as §3
[18] = test system: Candida albicans; assay: Antifungal activity against Candida albicans RCMB 052002 after 3 to 4 days by two fold serial dilution method; how it was run: as §3
[19] = test system: Aspergillus fumigatus; assay: Antifungal activity against Aspergillus fumigatus RCMB 002003 after 3 to 4 days by two fold serial dilution method; how it was run: as §3

## Clc1ccccc1C(c1ccccc1)(c1ccccc1)n1ccnc1 [CLOTRIMAZOLE]
[1]
  zone of inhibition at 30000 µg/mL: 20 mm

## CC(=O)Nc1c(C)n(C)n(-c2ccccc2)c1=O
[2]
  zone of inhibition at 10000 µg/mL: 11.4 mm
[3]
  zone of inhibition at 10000 µg/mL: 12.2 mm
[4]
  zone of inhibition at 10000 µg/mL: 15.9 mm
[5]
  zone of inhibition at 10000 µg/mL: 13.2 mm
[6]
  diameter of the inhibition zone (DIZ): inactive
[7]
  zone of inhibition at 10000 µg/mL: 14.3 mm
[8]
  diameter of the inhibition zone (DIZ): inactive
[9]
  zone of inhibition at 10000 µg/mL: 13.4 mm

## Cc1c(Nc2csc3ncnc(N)c23)c(=O)n(-c2ccccc2)n1C
[2]
  zone of inhibition at 10000 µg/mL: 10.4 mm
[3]
  zone of inhibition at 10000 µg/mL: 11 mm
[4]
  zone of inhibition at 10000 µg/mL: 13.9 mm
[5]
  zone of inhibition at 10000 µg/mL: 15.2 mm
[6]
  zone of inhibition at 10000 µg/mL: 13.4 mm
[7]
  zone of inhibition at 10000 µg/mL: 12.5 mm
[8]
  diameter of the inhibition zone (DIZ): inactive
[9]
  zone of inhibition at 10000 µg/mL: 12.8 mm

## CN[C@@H]1[C@H](O[C@H]2[C@H](O[C@H]3[C@H](O)[C@@H](O)[C@H](N=C(N)N)[C@@H](O)[C@@H]3N=C(N)N)O[C@@H](C)[C@]2(O)C=O)O[C@@H](CO)[C@H](O)[C@H]1O [STREPTOMYCIN]
[10]
  zone of inhibition at 30000 µg/mL: 29 mm
[11]
  zone of inhibition at 30000 µg/mL: 25 mm

## CCC(C)n1ncn(-c2ccc(N3CCN(c4ccc(OCC5COC(Cn6cncn6)(c6ccc(Cl)cc6Cl)O5)cc4)CC3)cc2)c1=O (configuration not stated) [ITRACONAZOLE]
[1]
  zone of inhibition at 30000 µg/mL: 22 mm

## Cc1c(Nc2csc3ncn(N)c(=N)c23)c(=O)n(-c2ccccc2)n1C
[2]
  diameter of the inhibition zone (DIZ): inactive
[3]
  diameter of the inhibition zone (DIZ): inactive
[4]
  diameter of the inhibition zone (DIZ): inactive
[5]
  diameter of the inhibition zone (DIZ): inactive
[6]
  diameter of the inhibition zone (DIZ): inactive
[7]
  diameter of the inhibition zone (DIZ): inactive
[8]
  diameter of the inhibition zone (DIZ): inactive
[9]
  diameter of the inhibition zone (DIZ): inactive

## CCOC(=O)C(=O)CC(=O)Nc1c(C)n(C)n(-c2ccccc2)c1=O
[2]
  diameter of the inhibition zone (DIZ): inactive
[3]
  zone of inhibition at 10000 µg/mL: 10.6 mm
[4]
  zone of inhibition at 10000 µg/mL: 16.3 mm
[5]
  zone of inhibition at 10000 µg/mL: 16.2 mm
[6]
  diameter of the inhibition zone (DIZ): inactive
[7]
  zone of inhibition at 10000 µg/mL: 11.1 mm
[8]
  diameter of the inhibition zone (DIZ): inactive
[9]
  zone of inhibition at 10000 µg/mL: 13.4 mm

## CCO/C=N\c1scc(Nc2c(C)n(C)n(-c3ccccc3)c2=O)c1C#N
[12]
  MIC: 625 µg/mL (≈ 1640 µM)
[2]
  zone of inhibition at 10000 µg/mL: 13.8 mm
[13]
  MIC: 78 µg/mL (≈ 204 µM)
[3]
  zone of inhibition at 10000 µg/mL: 14.2 mm
[14]
  MIC: 39 µg/mL (≈ 102 µM)
[4]
  zone of inhibition at 10000 µg/mL: 18.4 mm
[5]
  zone of inhibition at 10000 µg/mL: 19.2 mm
[6]
  zone of inhibition at 10000 µg/mL: 8.5 mm
[15]
  MIC: 78 µg/mL (≈ 204 µM)
[16]
  MIC: 156 µg/mL (≈ 409 µM)
[7]
  zone of inhibition at 10000 µg/mL: 19.2 mm
[17]
  MIC: 78 µg/mL (≈ 204 µM)
[18]
  MIC: 156 µg/mL (≈ 409 µM)
[19]
  MIC: 78 µg/mL (≈ 204 µM)
[8]; RCMB 000102, 24 h, read-out: DIZ
  zone of inhibition at 10000 µg/mL: 16.2 mm
[9]
  zone of inhibition at 10000 µg/mL: 17.4 mm
